Reference: ChEMBL document CHEMBL4346663, “N-Cinnamoylanthranilates as human TRPA1 modulators: Structure-activity relationships and channel binding sites” (Eur J Med Chem, 2019)
Active and inactive are the calls of the source. The calls are words filed in the database; no cut-off is given here.

Key:
[1] = biological target: T1, Transient receptor potential cation channel subfamily A member 1 (Homo sapiens, UniProt O75762); assay: Modulating activity at human TRPA1 expressed in HEK293 cells assessed as desensitization of CA-induced increase in Ca2+ influx at 10 uM measured within 10 mins by Fluo-4-AM dye based fluorescence assay; format: cell-based
T1 sequence (O75762 whole entry): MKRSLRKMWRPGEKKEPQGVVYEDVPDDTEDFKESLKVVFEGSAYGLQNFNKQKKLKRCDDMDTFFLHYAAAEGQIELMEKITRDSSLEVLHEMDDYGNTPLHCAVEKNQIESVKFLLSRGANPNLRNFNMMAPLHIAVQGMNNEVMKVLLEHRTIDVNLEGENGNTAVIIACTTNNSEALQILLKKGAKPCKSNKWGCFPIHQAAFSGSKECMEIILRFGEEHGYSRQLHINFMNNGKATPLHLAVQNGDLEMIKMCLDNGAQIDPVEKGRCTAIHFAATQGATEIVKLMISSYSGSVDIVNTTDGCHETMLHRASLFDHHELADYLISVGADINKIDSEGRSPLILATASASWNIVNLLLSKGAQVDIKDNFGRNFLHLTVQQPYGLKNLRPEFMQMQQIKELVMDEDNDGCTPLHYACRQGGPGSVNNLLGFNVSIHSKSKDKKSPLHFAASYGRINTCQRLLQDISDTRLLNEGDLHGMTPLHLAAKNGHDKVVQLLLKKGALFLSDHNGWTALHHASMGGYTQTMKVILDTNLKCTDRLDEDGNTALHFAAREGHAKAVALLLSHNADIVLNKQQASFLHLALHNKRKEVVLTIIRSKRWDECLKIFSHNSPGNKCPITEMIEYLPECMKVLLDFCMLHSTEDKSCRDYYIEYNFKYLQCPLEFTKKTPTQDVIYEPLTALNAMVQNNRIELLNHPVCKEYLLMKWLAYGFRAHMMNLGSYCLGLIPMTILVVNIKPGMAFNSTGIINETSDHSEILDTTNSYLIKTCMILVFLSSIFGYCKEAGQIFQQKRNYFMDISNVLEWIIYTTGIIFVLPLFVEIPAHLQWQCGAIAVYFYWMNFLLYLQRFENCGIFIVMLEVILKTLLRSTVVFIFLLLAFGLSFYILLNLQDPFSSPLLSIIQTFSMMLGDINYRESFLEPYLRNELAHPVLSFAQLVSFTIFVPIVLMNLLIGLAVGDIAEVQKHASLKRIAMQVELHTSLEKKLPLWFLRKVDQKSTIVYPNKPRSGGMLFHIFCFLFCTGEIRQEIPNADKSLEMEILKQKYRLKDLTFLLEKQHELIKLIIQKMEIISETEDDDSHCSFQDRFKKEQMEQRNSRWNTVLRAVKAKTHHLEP
Summary of the method: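 hTRPA1-HEK293 cells with Fluo-4AM. Real-time fluorescence recorded for 10 min after compound addition (10 µM), followed by challenge with cinnamaldehyde (30 µM) to assess desensitization of the agonist response.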

[2] = Dissociation constant, pKa of the compound at pH 7.4; format: physicochemical
[3] = biological target: T1, Transient receptor potential cation channel subfamily A member 1; assay: Irreversible desensitizing activity at human TRPA1 expressed in HEK293 cells assessed as CA-induced increase in Ca2+ influx at >30 uM pretreated with compound followed by drug wash-out and CA challenge by Fluo-4-AM dye based fluorescence assay; format: cell-based
Summary of the method: (§1)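 hTRPA1-HEK293 cells loaded with Fluo-4AM were pre-incubated with compound, then washed and resuspended in fresh assay buffer. The response to cinnamaldehyde (30 µM) was then measured by FlexStation calcium fluorescence.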

[4] = biological target: T1, Transient receptor potential cation channel subfamily A member 1; assay: Antagonist activity at human TRPA1 expressed in HEK293 cells assessed as increase in calcium influx at 100 uM incubated for 10 mins prior to CA addition by Fluo-4-AM dye based fluorescence assay relative to CA; format: cell-based; design: scale not given: the % may be the effect or the level left
Summary of the method: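 hTRPA1-HEK293 cells loaded with Fluo-4AM (2 µM). Compound pre-incubated 10 min, then cinnamaldehyde standard agonist added. FlexStation read, ex 485/em 538 nm. ΔRFU normalized to the CA response set at 100 % after DMSO vehicle subtraction. N = 3. logIC50 taken from dose-response fits.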

[5] = biological target: T1, Transient receptor potential cation channel subfamily A member 1; assay: Agonist activity at human TRPA1 expressed in HEK293 cells assessed as increase in calcium influx by Fluo-4-AM dye based fluorescence assay; format: cell-based
Summary of the method: (§2)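 Stably transfected hTRPA1- or hTRPM8-HEK293 cells on poly-D-lysine plates for 48 h, loaded with Fluo-4AM (2 µM, 45 min, dark, room temperature), in isotonic HEPES buffer pH 7.4. FlexStation 240 s run: 20 s baseline, compound added, calcimycin added at 180 s. ΔRFU expressed as % calcimycin, DMSO-subtracted. Screening N = 3. Dose-response curves fitted for logEC50 (N = 3 in duplicate or triplicate).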

[6] = biological target: T2, Transient receptor potential cation channel subfamily M member 8 (Homo sapiens, UniProt Q7Z2W7); assay: Agonist activity at human TRPM8 expressed in HEK293 cells assessed as increase in calcium influx at 100 uM by Fluo-4-AM dye based fluorescence assay relative to calcimycin; format: cell-based; summary of the method: as §2
Target sequence in this assay (Q7Z2W7 whole entry, looked up): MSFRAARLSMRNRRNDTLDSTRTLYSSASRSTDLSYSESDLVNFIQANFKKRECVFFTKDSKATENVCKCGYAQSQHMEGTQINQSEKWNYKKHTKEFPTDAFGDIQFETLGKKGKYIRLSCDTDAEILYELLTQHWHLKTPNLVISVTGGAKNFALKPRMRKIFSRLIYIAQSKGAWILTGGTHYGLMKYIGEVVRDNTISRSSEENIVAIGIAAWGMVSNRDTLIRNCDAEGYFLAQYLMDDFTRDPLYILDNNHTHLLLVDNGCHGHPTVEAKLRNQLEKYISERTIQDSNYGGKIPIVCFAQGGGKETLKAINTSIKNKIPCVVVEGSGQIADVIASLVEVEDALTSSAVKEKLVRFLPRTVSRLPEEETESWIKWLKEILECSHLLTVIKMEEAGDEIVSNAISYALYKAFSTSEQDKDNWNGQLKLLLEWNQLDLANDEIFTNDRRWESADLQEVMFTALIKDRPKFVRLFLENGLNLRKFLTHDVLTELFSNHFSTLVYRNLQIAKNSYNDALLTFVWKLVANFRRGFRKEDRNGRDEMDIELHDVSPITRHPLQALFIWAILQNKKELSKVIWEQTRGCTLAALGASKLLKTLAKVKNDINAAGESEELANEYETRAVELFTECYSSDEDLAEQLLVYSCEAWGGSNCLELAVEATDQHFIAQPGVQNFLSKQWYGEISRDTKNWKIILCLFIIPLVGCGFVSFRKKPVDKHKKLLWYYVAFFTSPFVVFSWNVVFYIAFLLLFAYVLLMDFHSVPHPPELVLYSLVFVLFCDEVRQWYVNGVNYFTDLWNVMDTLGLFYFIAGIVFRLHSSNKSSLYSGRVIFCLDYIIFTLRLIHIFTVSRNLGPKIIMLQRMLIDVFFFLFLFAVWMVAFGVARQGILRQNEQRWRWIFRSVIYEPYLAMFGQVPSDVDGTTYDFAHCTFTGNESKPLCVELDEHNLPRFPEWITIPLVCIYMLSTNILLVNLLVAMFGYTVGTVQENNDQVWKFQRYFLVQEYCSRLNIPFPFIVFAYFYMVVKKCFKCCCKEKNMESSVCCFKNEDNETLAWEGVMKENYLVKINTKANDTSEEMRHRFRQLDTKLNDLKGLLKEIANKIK

[7] = biological target: T1, Transient receptor potential cation channel subfamily A member 1; assay: Antagonist activity at human TRPA1 expressed in HEK293 cells assessed as inhibition of CA-induced increase in calcium influx incubated for 10 mins prior to CA addition by Fluo-4-AM dye based fluorescence assayy; format: cell-based
[8] = biological target: T1, Transient receptor potential cation channel subfamily A member 1; assay: Reversible desensitizing activity at human TRPA1 expressed in HEK293 cells assessed as CA-induced increase in Ca2+ influx up to 30 uM pretreated with compound followed by drug wash-out and CA challenge by Fluo-4-AM dye based fluorescence assay; format: cell-based; summary of the method: as §1
[9] = biological target: T2, Transient receptor potential cation channel subfamily M member 8; assay: Antagonist activity at human TRPM8 expressed in HEK293 cells assessed as increase in calcium influx at 100 uM incubated for 10 mins prior to WS5 challenge by Fluo-4-AM dye based fluorescence assay relative to WS5; format: cell-based; design: scale not given: the % may be the effect or the level left
Summary of the method: (§3)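 hTRPM8-HEK293 cells loaded with Fluo-4AM (2 µM, 45 min). Test compound pre-incubated 10 min before WS5 standard agonist. FlexStation fluorescence at 485/538 nm. ΔRFU given as % of WS5 response after DMSO vehicle subtraction. N = 3. IC50 from dose-response curves.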
Target sequence in this assay (Q7Z2W7 whole entry, looked up): as above

[10] = biological target: T1, Transient receptor potential cation channel subfamily A member 1; assay: Agonist activity at human TRPA1 expressed in HEK293 cells assessed as increase in calcium influx at 30 uM by Fluo-4-AM dye based fluorescence assay relative to calcimycin; format: cell-based; summary of the method: as §2
[11] = biological target: T2, Transient receptor potential cation channel subfamily M member 8; assay: Agonist activity at human TRPM8 expressed in HEK293 cells assessed as increase in calcium influx at 30 uM by Fluo-4-AM dye based fluorescence assay relative to calcimycin; format: cell-based; summary of the method: as §2
Target sequence in this assay (Q7Z2W7 whole entry, looked up): as above

Cavia porcellus [12] = organism: Cavia porcellus; assay: Antagonist activity at TRPA1 in Dunkin-Hartley guinea pig vagus nerve assessed as inhibition of ACR-stimulated vagus nerve by measuring depolarization at 300 uM incubated for 10 mins followed by ACR stimulation for 140 secs […]
Summary of the method: (§4)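 Guinea pig vagus nerve (male Dunkin-Hartley) in Krebs-Henseleit buffer; compound from DMSO stock diluted 1000×. Two control acrolein (300 µM, 2 min) responses, each washed to baseline. Then 10 min compound pretreatment and re-stimulation with acrolein 300 µM for 2 min 20 s. After washout, a recovery acrolein response was taken. Depolarization recorded in mV.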

Cavia porcellus [13] = organism: Cavia porcellus; assay: Agonist activity at TRPA1 in Dunkin-Hartley guinea pig vagus nerve assessed as activation of vagus nerve by measuring depolarization at 300 uM […]
Summary of the method: (§5)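 Isolated vagus nerves from male Dunkin-Hartley guinea pigs (300-400 g, eight animals). Compound DMSO stocks diluted 1000× in Krebs-Henseleit buffer. Viability checked with capsaicin (1 µM) at the start and acrolein (300 µM) at the end. Single non-cumulative concentrations applied for 2 min each, with KH wash to baseline between them. DMSO vehicle run alike. Depolarization recorded in mV.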

[14] = test system: Transient receptor potential cation channel subfamily A member 1 (Homo sapiens), O75762 [F909A]; assay: Antagonist activity at human TRPA1 Phe909Ala mutant expressed in HEK293 cells assessed as Ca2+ influx at 100 uM by fluorescence assay; format: cell-based
Sequence of Transient receptor potential cation channel subfamily A member 1 (Homo sapiens), O75762 [F909A] (O75762 whole entry F909A): as the sequence (O75762 whole entry) above, with F909A counted along it
Summary of the method: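 hTRPA1 F909A or F944A mutant HEK293 stable clones, loaded with Fluo-4AM (2 µM, 45 min, room temperature). Compound pre-incubated 10 min before the standard agonist was added. FlexStation fluorescence (485/538 nm). ΔRFU normalized to the standard agonist response set at 100 %, after DMSO vehicle subtraction.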

[15] = test system: Transient receptor potential cation channel subfamily A member 1 (Homo sapiens), O75762 [C621A]; assay: Agonist activity at human TRPA1 […] mutant expressed in HEK293 cells assessed as Ca2+ influx at 100 uM by fluorescence assay; format: cell-based
Sequence of Transient receptor potential cation channel subfamily A member 1 (Homo sapiens), O75762 [C621A] (O75762 whole entry C621A): as the sequence (O75762 whole entry) above, with C621A counted along it

[16] = biological target: Transient receptor potential cation channel subfamily A member 1 (Mus musculus, UniProt Q8BLA8); assay: Agonist activity at mouse TRPA1 expressed in CHO cells assessed as increase in calcium influx by patch clamp electrophysiology method; format: cell-based
Sequence of Transient receptor potential cation channel subfamily A member 1 (Mus musculus, UniProt Q8BLA8) (Q8BLA8 whole entry): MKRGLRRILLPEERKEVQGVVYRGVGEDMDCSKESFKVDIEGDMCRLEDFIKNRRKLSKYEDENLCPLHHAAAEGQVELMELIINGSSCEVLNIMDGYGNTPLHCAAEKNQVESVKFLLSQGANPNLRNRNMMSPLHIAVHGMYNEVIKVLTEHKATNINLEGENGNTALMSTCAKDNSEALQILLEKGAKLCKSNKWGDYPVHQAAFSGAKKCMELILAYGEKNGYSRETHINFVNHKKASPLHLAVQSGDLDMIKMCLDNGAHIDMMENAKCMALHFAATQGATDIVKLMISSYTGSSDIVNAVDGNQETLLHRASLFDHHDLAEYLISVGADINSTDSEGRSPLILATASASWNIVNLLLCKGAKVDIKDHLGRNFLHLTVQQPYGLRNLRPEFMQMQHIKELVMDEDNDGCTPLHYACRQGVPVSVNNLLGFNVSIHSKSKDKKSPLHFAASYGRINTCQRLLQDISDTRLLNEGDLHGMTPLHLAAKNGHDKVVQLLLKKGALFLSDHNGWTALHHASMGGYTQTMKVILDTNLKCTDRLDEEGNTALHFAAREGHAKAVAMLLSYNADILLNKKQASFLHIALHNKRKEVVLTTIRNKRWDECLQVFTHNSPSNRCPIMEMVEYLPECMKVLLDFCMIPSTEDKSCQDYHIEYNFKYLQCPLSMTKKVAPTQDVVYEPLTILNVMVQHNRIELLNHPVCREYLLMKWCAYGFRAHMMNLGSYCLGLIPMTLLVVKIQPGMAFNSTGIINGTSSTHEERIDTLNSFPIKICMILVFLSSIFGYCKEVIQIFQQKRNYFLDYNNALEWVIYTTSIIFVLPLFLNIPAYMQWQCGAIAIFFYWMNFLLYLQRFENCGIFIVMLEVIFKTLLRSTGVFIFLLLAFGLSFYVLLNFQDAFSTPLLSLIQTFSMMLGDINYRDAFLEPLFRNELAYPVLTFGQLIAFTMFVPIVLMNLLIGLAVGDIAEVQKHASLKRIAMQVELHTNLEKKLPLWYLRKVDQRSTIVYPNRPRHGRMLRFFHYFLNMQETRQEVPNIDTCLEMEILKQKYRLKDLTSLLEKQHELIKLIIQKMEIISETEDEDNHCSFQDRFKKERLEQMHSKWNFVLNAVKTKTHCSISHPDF

[17] = test system: Transient receptor potential cation channel subfamily A member 1 (Homo sapiens), O75762 [F944A]; assay: Agonist activity at human TRPA1 Phe944Ala mutant expressed in HEK293 cells assessed as Ca2+ influx at 100 uM by fluorescence assay; format: cell-based
Sequence of Transient receptor potential cation channel subfamily A member 1 (Homo sapiens), O75762 [F944A] (O75762 whole entry F944A): as the sequence (O75762 whole entry) above, with F944A counted along it
Summary of the method: (§6)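 HEK293 cells stably expressing hTRPA1 point mutants, made by FuGENE 6 transfection, G418 (0.5 mg ml-1) selection and single-cell cloning, grown in DMEM with 25 mM HEPES, 10% FBS and geneticin. Ca2+ influx was read by Fluo dye fluorescence at room temperature, with calcimycin added at the end. Response was ΔRFU as % of calcimycin, with the DMSO vehicle subtracted.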

[18] = test system: Transient receptor potential cation channel subfamily A member 1 (Homo sapiens), O75762 [F909A]; assay: Agonist activity at human TRPA1 Phe909Ala mutant expressed in HEK293 cells assessed as Ca2+ influx at 100 uM by fluorescence assay; format: cell-based; summary of the method: as §6
[19] = biological target: T1, Transient receptor potential cation channel subfamily A member 1; assay: Agonist activity at human TRPA1 in WI38 cells assessed as increase in calcium influx by Fluo-4-AM dye based fluorescence assay; format: cell-based
[20] = test system: Transient receptor potential cation channel subfamily A member 1 (Homo sapiens), O75762 [F909A]; assay: Agonist activity at human TRPA1 Phe909Ala mutant expressed in HEK293 cells assessed as Ca2+ influx at 30 uM by fluorescence assay; format: cell-based
Summary of the method: (§7)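 HEK293 cells stably expressing hTRPA1 point mutants (C621A, F909A or F944A), single-cell cloned under G418 selection. Cells plated on poly-D-lysine for 48 h, loaded with Fluo-4AM 2 µM for 45 min at room temperature. FlexStation read (ex 485/em 538 nm): 20 s baseline, compound added, calcimycin added at 180 s. Response expressed as % calcimycin from ΔRFU, vehicle-subtracted, and compared with wild-type hTRPA1 cells.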

[21] = test system: Transient receptor potential cation channel subfamily A member 1 (Homo sapiens), O75762 [F909A]; assay: Agonist activity at human TRPA1 Phe909Ala mutant expressed in HEK293 cells assessed as Ca2+ influx […] fluorescence assay; format: cell-based; summary of the method: as §7
[22] = biological target: T2, Transient receptor potential cation channel subfamily M member 8; assay: Antagonist activity at human TRPM8 expressed in HEK293 cells assessed as inhibition in WS5-induced increase in calcium influx incubated for 10 mins prior to WS5 challenge by Fluo-4-AM dye based fluorescence assay; format: cell-based; summary of the method: as §3
Target sequence in this assay (Q7Z2W7 whole entry): as the sequence (Q7Z2W7 whole entry, looked up) above

[23] = test system: Transient receptor potential cation channel subfamily A member 1 (Homo sapiens), O75762 [F944A]; assay: Agonist activity at human TRPA1 Phe944Ala mutant expressed in HEK293 cells assessed as Ca2+ influx at 10 uM by fluorescence assay; format: cell-based; summary of the method: as §7
[24] = test system: Transient receptor potential cation channel subfamily A member 1 (Homo sapiens), O75762 [F909A]; assay: Agonist activity at human TRPA1 Phe909Ala mutant expressed in HEK293 cells assessed as Ca2+ influx at 10 uM by fluorescence assay; format: cell-based; summary of the method: as §7
Cavia porcellus [25] = organism: Cavia porcellus; assay: Antagonist activity at TRPA1 in Dunkin-Hartley guinea pig vagus nerve assessed as inhibition of ACR-stimulated vagus nerve by measuring depolarization at 100 uM incubated for 10 mins followed by ACR stimulation for 140 secs […]; summary of the method: as §4
[26] = test system: Transient receptor potential cation channel subfamily A member 1 (Homo sapiens), O75762 [F944A]; assay: Agonist activity at human TRPA1 Phe944Ala mutant expressed in HEK293 cells assessed as Ca2+ influx at 30 uM by fluorescence assay; format: cell-based; summary of the method: as §7
Cavia porcellus [27] = organism: Cavia porcellus; assay: Agonist activity at TRPA1 in Dunkin-Hartley guinea pig vagus nerve assessed as activation of vagus nerve by measuring depolarization at 100 uM […]; summary of the method: as §5

| Compound | pKa [2] | Activity [4] [%] | EC50 ([5]; read-out: EC50) [µM] | Activity [6] | IC50 [7] [µM] | Activity [9] [%] | Activity [10] [%] | Activity [11] | further results |
| --- | --- | --- | --- | --- | --- | --- | --- | --- | --- |
| O=C(/C=C/c1ccc(F)cc1)Nc1ccccc1C(=O)O | 3.4 | 13 | 30 | inactive | 26 | 61 | 37 | inactive | Activity [1]: Active; Activity [3]: Active; Activity [8]: Active |
| O=C(/C=C/c1ccc(O)cc1)Nc1ccccc1C(=O)O | 3.5 | 35 | – | inactive | 43 | 70 | 1 | inactive | inhibition (Cavia porcellus [12]): inactive; Activity (Cavia porcellus [13]): Active; Activity [14]: inactive |
| CC1CCC(C(C)C)C(O)C1 (centres undefined) [MENTHOL] | – | – | 30 | – | – | – | – | – | Activity [15]: inactive; EC50 [16]: 95 µM; Activity [17]: inactive; Activity [18]: inactive |
| O=C(O)Cc1ccccc1Nc1c(Cl)cccc1Cl [DICLOFENAC] | – | – | 56 | – | – | – | – | – | EC50 [19]: 210 µM; Activity [20]: Active; EC50 ([5]; read-out: pEC50 (converted)): 63.1 µM |
| CN1CCC[C@H]1c1cccnc1 [NICOTINE] | – | – | 2 | – | – | – | – | – | Activity [21]: Active; EC50 [16]: 10 µM |
| O=C(/C=C/c1ccccc1Cl)Nc1ccccc1C(=O)O | 3.4 | 5 | 42 | inactive | 11 | 25 | 44 | inactive | Activity [1]: Active; IC50 [22]: 21 µM; Activity [3]: Active; Activity [8]: Active |
| O=C(/C=C/c1ccc(C(F)(F)F)cc1)Nc1ccccc1C(=O)O | 3.4 | 28 | 27 | inactive | – | 17 | 51 | inactive | Activity [23]: inactive; Activity [24]: Active; Activity [20]: Active; IC50 [22]: 34 µM; inhibition (Cavia porcellus [25]): inactive; Activity [26]: Active; Activity (Cavia porcellus [27]): Active |
